Test [1] has as its target T1, human tear lipocalin (TL) (Homo sapiens, UniProt P31025, W35Y). Put plainly: fluorescence enhancement and blue shift on binding. The following applies: TL 4 μM, DAUDA 2 μM, 10 mM sodium phosphate, pH 7.3; fluorescent probe.
Test [2] deals with human tear lipocalin (TL) (Homo sapiens, UniProt P31025, G121W/W35Y). Put plainly: Trp fluorescence titration, one-site fit. It counts as binding. The procedure, abridged: (§1)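 Recombinant human TL single-Trp mutants: native Trp replaced by Tyr, one site changed to Trp. Expressed in E. coli BL21(DE3); purified by gel filtration and DEAE chromatography. About 14 μM protein in 10 mM sodium phosphate, pH 7.3, at room temperature, titrated with palmitic acid or its spin-labeled analogue. 2 min equilibration per addition. Excitation 295 nm, emission read at λmax. One-site fit gave apparent Kd and stoichiometry.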
Chain of human tear lipocalin (TL) (Homo sapiens, UniProt P31025, G121W/W35Y) (P31025 19-176 W35Y/G121W): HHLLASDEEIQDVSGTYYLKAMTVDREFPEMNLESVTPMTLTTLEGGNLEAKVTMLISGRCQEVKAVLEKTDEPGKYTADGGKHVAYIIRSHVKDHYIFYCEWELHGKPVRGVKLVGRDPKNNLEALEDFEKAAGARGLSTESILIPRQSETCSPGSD

For test [3], the target named is human tear lipocalin (TL) (Homo sapiens, UniProt P31025, L67W/W35Y). Put plainly: Trp fluorescence titration, one-site fit. It counts as binding. The procedure, abridged: as §1
Chain of human tear lipocalin (TL) (Homo sapiens, UniProt P31025, L67W/W35Y) (P31025 19-176 W35Y/L67W): as the sequence (P31025 19-176 W35Y/G121W) above, with L49W, W103G counted along it
Test [4] has as its target human tear lipocalin (TL) (Homo sapiens, UniProt P31025, L86W/W35Y). Put plainly: Trp fluorescence titration, one-site fit. It counts as binding. The procedure, abridged: as §1
Test [5] has as its target human tear lipocalin (TL) (Homo sapiens, UniProt P31025, C119W/W35Y). Kind of test: Trp fluorescence titration, one-site fit. It counts as binding. A digest of the protocol:
as §1

Test [6] addresses human tear lipocalin (TL) (Homo sapiens, UniProt P31025, M40W/W35Y). Put plainly: Trp fluorescence titration, one-site fit. It counts as binding. The procedure, abridged: as §1
For test [7], the target named is human tear lipocalin (TL) (Homo sapiens, UniProt P31025, I106W/W35Y). Put plainly: Trp fluorescence titration, one-site fit. It counts as binding. A digest of the protocol: as §1
Chain of human tear lipocalin (TL) (Homo sapiens, UniProt P31025, I106W/W35Y) (P31025 19-176 W35Y/I106W): as the sequence (P31025 19-176 W35Y/G121W) above, with I88W, W103G counted along it
In test [8] the target is human tear lipocalin (TL) (Homo sapiens, UniProt P31025, T55W/W35Y). Kind of test: Trp fluorescence titration, one-site fit. It counts as binding. A digest of the protocol:
as §1

The target in test [9] is human tear lipocalin (TL) (Homo sapiens, UniProt P31025, L123W/W35Y). Put plainly: Trp fluorescence titration, one-site fit. It counts as binding. A digest of the protocol:
as §1

For test [10], the target named is human tear lipocalin (TL) (Homo sapiens, UniProt P31025, W35Y/Y115W). Put plainly: Trp fluorescence titration, one-site fit. It counts as binding. The procedure, abridged: as §1
Chain of human tear lipocalin (TL) (Homo sapiens, UniProt P31025, W35Y/Y115W) (P31025 19-176 W35Y/Y115W): as the sequence (P31025 19-176 W35Y/G121W) above, with Y97W, W103G counted along it
The target of test [11] is human tear lipocalin (TL) (Homo sapiens, UniProt P31025, I75W/W35Y). Put plainly: Trp fluorescence titration, one-site fit. It counts as binding. A digest of the protocol: as §1
Chain of human tear lipocalin (TL) (Homo sapiens, UniProt P31025, I75W/W35Y) (P31025 19-176 W35Y/I75W): as the sequence (P31025 19-176 W35Y/G121W) above, with I57W, W103G counted along it
For test [12], the target named is T1, human tear lipocalin (TL). Kind of test: DAUDA fluorescence displacement. It counts as binding.

The Kd is the concentration at which binding is half-saturated. Low readings indicate tighter binding, high ones weaker binding. By IC50 is commonly meant the midpoint of a concentration-inhibition curve. Low values mean inhibition by little substance, high ones a need for much substance.

T1 sequence (P31025 19-176 W35Y): as the sequence (P31025 19-176 W35Y/G121W) above, with W103G counted along it
Chain of human tear lipocalin (TL) (Homo sapiens, UniProt P31025, T55W/W35Y) (P31025 19-176 W35Y/T55W): as the sequence (P31025 19-176 W35Y/G121W) above, with T37W, W103G counted along it
Chain of human tear lipocalin (TL) (Homo sapiens, UniProt P31025, L86W/W35Y) (P31025 19-176 W35Y/L86W): as the sequence (P31025 19-176 W35Y/G121W) above, with L68W, W103G counted along it
Chain of human tear lipocalin (TL) (Homo sapiens, UniProt P31025, M40W/W35Y) (P31025 19-176 W35Y/M40W): as the sequence (P31025 19-176 W35Y/G121W) above, with M22W, W103G counted along it
Chain of human tear lipocalin (TL) (Homo sapiens, UniProt P31025, C119W/W35Y) (P31025 19-176 W35Y/C119W): as the sequence (P31025 19-176 W35Y/G121W) above, with C101W, W103G counted along it
Chain of human tear lipocalin (TL) (Homo sapiens, UniProt P31025, L123W/W35Y) (P31025 19-176 W35Y/L123W): as the sequence (P31025 19-176 W35Y/G121W) above, with W103G, L105W counted along it

As for `CN(C)c1cccc2c(S(=O)(=O)NCCCCCCCCCCC(=O)O)cccc12` [DAUDA, 11-((5-dimethylaminonaphthalene-1-sulfonyl)amino)undecanoic acid], the “fluorescence enhancement and blue shift on binding” value in test [1] is “DAUDA increases significantly and exhibits a blue shift ... when bound to TL”.
`CCCCCCCCCCCCCCCC(=O)O` [PA]: the dissociation constant Kd in test [2] turned out to be 300 ± 100 nM; in test [3], 2300 ± 200 nM; in [4] it was 300 ± 100 nM; in test [5], 2800 ± 500 nM; in test [6] it was 900 ± 200 nM; in test [7], 500 ± 200 nM. Further, the Kd in test [8] is 5800 ± 600 nM; in test [9] it was 500 ± 100 nM; in [10], 400 ± 100 nM; in test [11], 500 ± 100 nM. In test [12], this compound came in with an IC50 of 2300 nM.
In turn, `CCCCCCCCCCCC(=O)O` [LA] returned an IC50 in test [12] of 12600 nM.
